How the values were obtained:
HFF [1] = test: Compound was tested for antiviral activity against human cytomegalovirus (HCMV) by plaque reduction assay using HFF cells; assay type: functional, cell-based
In short: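 HCMV plaque reduction assay in HFF cells, run in duplicate. Value reported as IC50. Highest concentration tested 10 or 100.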

[2] = Compound was tested for inhibition activity of human oral carcinoma cell line (KB ) cells in quadruplicate assay.; assay type: functional, cell-based
In short: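 KB cell growth inhibition was run in quadruplicate wells and reported as IC50, meaning the concentration that halves growth. Values marked > indicate that 50% inhibition was not reached at the highest concentration tested.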

Human alphaherpesvirus 1 = test: Compound was tested for antiviral activity against herpes simplex virus type 1 (HSV-1); assay type: functional, organism-based
In short: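 HSV-1 activity read by ELISA in quadruplicate wells, with the plaque assay used for the DHPG control. Value reported as IC50. Top concentration tested 10 or 100.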

HFF [3] = test: Compound was tested for visual cytotoxicity on human foreskin fibroblasts (HFF) cells; assay type: functional, cell-based
In short: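 Cytotoxicity in HFF cells scored visually at the time HCMV plaques were counted. Results from duplicate experiments.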

HFF [4] = test: Compound was tested for antiviral activity against human cytomegalovirus (HCMV) by yield reduction assay using HFF cells; assay type: functional
In short: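 HCMV yield reduction assay in HFF cells, run in duplicate. Value reported as IC90. Highest concentration tested 10 or 100.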

For `OC[C@H]1O[C@@H](n2cnc3cc(Cl)c(Cl)cc32)[C@H](F)[C@@H]1O`, the IC50 (HFF [1]) was > 100 µM, the IC50 [2] was > 100 µM and the IC50 (Human alphaherpesvirus 1) was > 100 µM. The IC50 (HFF [3]) was > 100 µM.
In the case of `O[C@H]1[C@H](OC(c2ccccc2)(c2ccccc2)c2ccccc2)[C@@H](COC(c2ccccc2)(c2ccccc2)c2ccccc2)O[C@H]1n1c(Cl)nc2cc(Cl)c(Cl)cc21`, the IC50 (HFF [1]) is reported as > 10 µM, the IC50 [2] is reported as > 100 µM and the IC50 (Human alphaherpesvirus 1) is reported as > 100 µM. For the same compound, the IC50 (HFF [3]) was > 100 µM.
With `Clc1cc2nc(Cl)n([C@@H]3O[C@H](COC(c4ccccc4)(c4ccccc4)c4ccccc4)[C@@H](OC(c4ccccc4)(c4ccccc4)c4ccccc4)[C@@H]3OC(c3ccccc3)(c3ccccc3)c3ccccc3)c2cc1Cl` the IC50 (HFF [1]) was > 10 µM, the IC50 [2] was > 100 µM and the IC50 (Human alphaherpesvirus 1) was > 100 µM. The IC50 (HFF [3]) was > 100 µM.
In the case of `OC[C@H]1O[C@@H](n2c(Cl)nc3cc(Cl)c(Cl)cc32)[C@@H](F)[C@@H]1O`, the IC50 (HFF [1]) is reported as 8 µM, the IC50 [2] is reported as 60 µM and the IC50 (Human alphaherpesvirus 1) is reported as 50 µM. It also gave an IC90 (HFF [4]) of 8 µM and an IC50 (HFF [3]) of 32 µM.
With `OC[C@H]1O[C@@H](n2c(Br)nc3cc(Cl)c(Cl)cc32)[C@H](F)[C@@H]1O` the IC50 (HFF [1]) was 17 µM, the IC50 [2] was 80 µM and the IC50 (Human alphaherpesvirus 1) was > 100 µM. For the same compound, the IC50 (HFF [3]) was 100 µM.
Work on `O=C(OC[C@H]1O[C@@H](n2c(Cl)nc3cc(Cl)c(Cl)cc32)[C@@H](F)[C@@H]1OC(=O)c1ccccc1)c1ccccc1` yielded an IC50 [2] of 100 µM.
With `CC(C)Nc1nc2cc(Cl)c(Cl)cc2n1[C@@H]1O[C@H](CO)[C@@H](O)[C@H]1F` the IC50 (HFF [1]) was > 100 µM, the IC50 [2] was > 100 µM and the IC50 (Human alphaherpesvirus 1) was > 100 µM. The IC50 (HFF [3]) was > 100 µM.
With `OC[C@H]1O[C@@H](n2c(Cl)nc3cc(Cl)c(Cl)cc32)C(O)[C@@H]1F` (stereo not given in full) the IC50 (HFF [1]) was 9.4 µM, the IC50 [2] was > 100 µM and the IC50 (Human alphaherpesvirus 1) was > 100 µM. The IC90 (HFF [4]) was 13 µM and the IC50 (HFF [3]) was 40 µM.
For `OC[C@H]1O[C@@H](n2c(Br)nc3cc(Cl)c(Cl)cc32)[C@H](O)[C@@H]1O`, the IC50 [2] was > 100 µM and the IC90 (HFF [4]) was 0.2 µM.
With `OC[C@H]1O[C@@H](n2c(Cl)nc3cc(Cl)c(Cl)cc32)[C@H](O)[C@@H]1O` the IC50 [2] was 210 µM and the IC90 (HFF [4]) was 1.4 µM.
Compound `OC[C@H]1O[C@@H](n2cnc3cc(Cl)c(Cl)cc32)[C@H](O)[C@@H]1O` [DICHLORORIBOBENZIMIDAZOLE] has an IC50 [2] of 36 µM and an IC90 (HFF [4]) of 19 µM.
For `Nc1nc2c(ncn2COC(CO)CO)c(=O)[nH]1` [GANCICLOVIR], the IC50 [2] was > 100 µM, the IC90 (HFF [4]) was 1.6 µM and the IC50 (HFF [3]) was > 100 µM.

— ChEMBL document CHEMBL1133755, “Synthesis of fluorosugar analogues of 2,5,6-trichloro-1-(beta-D-ribofuranosyl)benzimidazole as antivirals with potentially increased glycosidic bond stability” (J Med Chem, 2000)
